By IC50 is commonly meant the point on the concentration scale where inhibition reaches its midpoint. A word on the solubility: it is the dissolved amount per volume that the medium holds. As a reminder, the inhibition is the change of the read-out against control, counted positive when it falls. One may read the half-life as how long it takes for the measured level to halve.

For one data set, the target named is Phosphodiesterase 4 (Homo sapiens, UniProt P27815+Q08499+Q07343+Q08493). Nature of the data set: Inhibition of human PDE4 expressed in U937 cells using [3H]cAMP as substrate after 30 mins. Conditions: u-937. The method in brief:
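PDE4 was purified from U937 human monocytic cells by gel filtration. Reactions ran in 50 mM Tris–HCl pH 7.5 with 5 mM MgCl₂, 1 µM cAMP and 10 nM [³H]-cAMP for 30 min at 30 °C. They were stopped by boiling, treated with snake venom (1 mg/ml) and separated on ion-exchange resin. Substrate consumption stayed below 15%. IC50 values are means of at least three determinations, with SEM.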

Data set [1] in a line: Ratio of IC50 for human PDE4 expressed in U937 cells to IC50 for human HCT116 cells. On the set-up: species or system HCT-116.
In data set [2] the test system is HCT-116. Nature of the data set: Cytotoxicity against human HCT116 cells assessed as reduction of [3H]thymidine incorporation after 72 hrs by scintillation counting. It counts as functional, cell-based. The essentials: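 HCT-116 cells were seeded 24 h before compound and treated with serial dilutions in triplicate for 72 h at 37 °C. [³H]thymidine (1 µCi per well) was added for the last 6 h, and incorporation was read by scintillation counting. IC50 came from nonlinear sigmoidal regression (top 100%, bottom 0%, variable slope). Values are means of at least three independent determinations, with SEM from the individual IC50s.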
(Incorporation of labelled thymidine or its analogues reports DNA synthesis.)

The next data set concerns PBMC. Briefly: Inhibition of LPS-induced TNFalpha production in human PBMC preincubated 1 hr prior to LPS stimulation measured after 18 to 20 hrs by ELISA. It counts as functional, cell-based. The essentials: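 PBMC were isolated by Ficoll-Hypaque density centrifugation and plated at 2 × 10⁵ cells in triplicate. Compounds in DMSO (0.25% final) were added 1 h before stimulation with LPS from S. abortus equi at 1 ng/ml. After 18–20 h at 37 °C in 5% CO₂, supernatant TNF-α was measured by ELISA. IC50 values are means of at least three determinations.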
In general terms: ELISA stands for enzyme-linked immunosorbent assay.

A short description of data set [3]: Solubility of the compound at pH 5 after 4 hrs by UV-Vis spectrophotometry. It counts as physicochemical. Conditions: buffer. The method in brief: (§1)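 A suspension of about 1 mg/mL (0.5 mL) in pH 5.0 or pH 7.4 buffer was stirred at 400 rpm for 4 h and then filtered. Concentration was determined by UV-vis plate reading (200–400 nm) against standard curves for each compound. Replicate measurements were made at pH 5.0.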

The nature of data set [4]: Solubility of the compound at pH 7.4 after 4 hrs by UV-Vis spectrophotometry. It counts as physicochemical. Conditions: buffer. The essentials: as §1
Data set [5] can be described thus: Inhibition of tubulin polymerization at 10 uM after 60 mins by spectrophotometry.
A short description of data set [6]: Inhibition of tubulin polymerization at 5 uM after 60 mins by spectrophotometry.
The subject of data set [7] is Plasma. Nature of the data set: Stability in human plasma assessed as formation of (E/Z)-3-(3-Amino-4-methoxyphenyl)-3-(3-ethoxy-4- methoxyphenyl)acrylonitrile by LC-MS/MS analysis. It counts as ADME, cell-free. The method in brief: (§2)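 Analogs were incubated in human plasma at 37 °C and sampled at 0, 0.5, 1, 2, 3, 4, 6, 8 and 24 h. Samples were quenched in acetonitrile with 0.1% formic acid and internal standard, centrifuged, and analysed by LC–MS/MS in MRM mode on a C18 monolithic column with an aqueous acetonitrile/0.1% formic acid gradient. Percentage remaining was taken from analyte/IS peak-area ratios relative to time zero.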

Data set [8] in a line: Stability in human plasma assessed as half life by LC-MS/MS analysis. The data set is classed as ADME, cell-free. The essentials:
as §2

Data set [9] concerns HCT-116. Briefly: Antitumor activity against human HCT116 cells xenografted in SCID mouse assessed as reduction in tumor volume at 20 mg/kg, ip qd measured twice weekly relative to control. It counts as functional. More on the design: scale not given: the % may be the effect or the level left. The settings on record: route intraperitoneal. The essentials: (§3)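 Female SCID mice, 6–8 weeks old, inoculated s.c. in the right hind leg with 2 × 10⁶ HCT-116 cells in sterile PBS. On day 8, mice with 75–125 mm³ tumors were randomized and dosed ip in CMC-Tween vehicle (0.5% carboxymethylcellulose, 0.25% Tween 80 in water). Tumors were measured twice weekly by caliper, volume W² × L / 2, and compared with vehicle.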

For data set [10], the system named is HCT-116. Nature of the data set: Antitumor activity against human HCT116 cells xenografted in SCID mouse assessed as tumor growth inhibition at 5 mg/kg, ip once every 4 days measured twice weekly relative to control. It counts as functional. The settings on record: HCT-116, ip, 96 h, route intraperitoneal, read-out: GI. The method in brief: as §3
On the technique in general: In xenograft studies the graft and the host belong to different species.

The next data set deals with Mus musculus. Briefly: Toxicity in SCID mouse xenografted with human HCT116 cells assessed as reduction in body weight at 20 mg/kg, ip once daily measured after day 19 relative to control. The data set is classed as organism-based, HCT-116. The settings on record: in vivo. More on the design: dose 20 mg/kg, route intraperitoneal; scale not given: the % may be the effect or the level left. The method in brief:
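SCID mice carrying s.c. HCT-116 tumors were dosed ip at 20 mg/kg once daily in CMC-Tween vehicle (0.5% carboxymethylcellulose, 0.25% Tween 80) from day 8. Health was monitored daily and body weights were compared with the vehicle group.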

The test system of data set [11] is HCT-116. Briefly: Antitumor activity against human HCT116 cells xenografted in SCID mouse assessed as tumor growth inhibition at 20 mg/kg, ip once daily measured twice weekly relative to control. The settings on record: HCT-116, ip, 24 h, read-out: GI.
For data set [12], the system named is Plasma. Nature of the data set: Stability in human plasma assessed as formation of (E/Z)-3-(3-Ethoxy-4-methoxyphenyl)-3-(3-hydroxy-4- methoxyphenyl)acrylonitrile […] by LC-MS/MS analysis. It counts as ADME, cell-free. Conditions: 20 min.

With `COc1cc(OC)cc(C(=C(C)C)c2ccc(OC)c(O)c2)c1`, the IC50 at Phosphodiesterase 4 is greater than 10000 nM; with HCT-116 [2], 970 nM; in the data set with PBMC, 7000 nM. Also, the “Ratio IC50” value in [1] is given as 10.

For `CCOc1cc(C(=CC#N)c2ccc(OC)c(N)c2)ccc1OC`, the figures for the IC50 at Phosphodiesterase 4, with HCT-116 [2] and with PBMC were 47 nM, 19 nM and 31 nM, respectively. Further, the solubility at 4 h in data set [3] and in data set [4] was less than 3 µg/mL in each case. In addition, the inhibition was found to be 76% in data set [5] and 65% in data set [6].

Turning to `CCOc1cc(C(=CC#N)c2ccc(OC)c(NC(=O)[C@H](C)N)c2)ccc1OC.Cl`, the IC50 stood at 150 nM against Phosphodiesterase 4, 40 nM in the data set on HCT-116 [2] and 27 nM with PBMC. The Stability result in the data set on Plasma [7] was “Stable”. The solubility at 4 h in data set [3] was 1040 µg/mL; in [4], 405 µg/mL. In addition, the half-life in [8] was 27 h.

Regarding `CCOc1cc(C(=CC#N)c2cc(OC)cc(OC)c2)ccc1OC`, the IC50 was 54 nM against Phosphodiesterase 4, 34 nM with HCT-116 [2] and 43 nM in the data set on PBMC. Further, in the data set on HCT-116 [9], the Activity amounted to 16%. Besides, the inhibition in [5] amounted to 59%; in data set [6], 48%.

With `CCc1c2c(nc3ccc(OC(=O)N4CCC(N5CCCCC5)CC4)cc13)-c1cc3c(c(=O)n1C2)COC(=O)[C@]3(O)CC` [IRINOTECAN], the inhibition in vivo at 5 mg/kg with HCT-116 [10] stood at 85%.

For `CCOc1cc(C(=CC#N)c2ccc(OC)c(NC(=O)CN)c2)ccc1OC.Cl`, the IC50 at Phosphodiesterase 4 turned out to be 400 nM; with HCT-116 [2], 93 nM; in the data set with PBMC it was 31 nM. Besides, the Activity in the data set with Mus musculus worked out at 15%. For the same compound, in the data set with Plasma [7], the Stability result is “Stable”. The inhibition in vivo at 20 mg/kg with HCT-116 [11] stood at 64%. Besides, the solubility at 4 h in data set [3] amounted to 356 µg/mL; in data set [4], 205 µg/mL. In addition, the inhibition in [5] is 70%; in data set [6], 59%. Also, the half-life in [8] is 56 h.

For `CCOc1cc(C(=CC#N)c2ccc(OC)c(OC(=O)[C@@H](N)C(C)C)c2)ccc1OC.Cl`, the IC50 against Phosphodiesterase 4 worked out at 120 nM; with HCT-116 [2], 22 nM; in the data set on PBMC, 67 nM. Further, the Stability entry in the data set with Plasma [12] is listed as “Unstable”.

Source of the values: ChEMBL document CHEMBL1914453, “1,1-Diarylalkenes as anticancer agents: dual inhibitors of tubulin polymerization and phosphodiesterase 4” (Bioorg Med Chem, 2011).
